From ChEMBL document CHEMBL4014335, “Activation of Phenyl 4-(2-Oxo-3-alkylimidazolidin-1-yl)benzenesulfonates Prodrugs by CYP1A1 as New Antimitotics Targeting Breast Cancer Cells” (J Med Chem, 2017)

Columns and labels:
[1] = Selectivity ratio of IC50 for human HT-29 cells to IC50 for human MCF7 cells; format: functional
Method in brief: (§1)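 Ratio is IC50 in reference line over IC50 in sensitive line. […] Cells in DMEM with 5% calf serum at 37 °C. At least two experiments, triplicate cultures; assay accepted when relative SD < 10%.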

MCF7 = experiment: Antiproliferative activity against human MCF7 cells after 48 hrs by SRB assay; format: functional, cell-based; conditions: MCF7, 48 h
Method in brief: (§2)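 SRB assay run as in the NCI screen with slight modifications. Seeding: HT-29 5.0 x 10^3, M21 3.5 x 10^3, MCF7 7.5 x 10^3 cells; cells preincubated 24 h. Drug in DMSO added at 0.75 to 1.0 x 10^5 nM for 48 h. TCA fixation, sulforhodamine B staining, absorbance 530-565 nm. At least two experiments in triplicate; runs accepted only when relative SD < 10%.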

M21 = experiment: Antiproliferative activity against human M21 cells after 48 hrs by SRB assay; format: functional, cell-based; conditions: M21, 48 h; method in brief: as §2
[2] = Selectivity ratio of IC50 for human M21 cells to IC50 for human MCF7 cells; format: functional; method in brief: as §1
HT-29 = experiment: Antiproliferative activity against human HT-29 cells after 48 hrs by SRB assay; format: functional, cell-based; conditions: HT-29, 48 h; method in brief: as §2

Structure (SMILES)	IC50 (MCF7) [µM]	IC50 (HT-29) [µM]	Ratio IC50 [1]	IC50 (M21) [µM]	Ratio IC50 [2]
CCCN1CCN(c2ccc(S(=O)(=O)Oc3ccc(OC)cc3)cc2)C1=O	20	16	0.8	23	1.2
CCCN1CCN(c2ccc(S(=O)(=O)Oc3cccc([N+](=O)[O-])c3)cc2)C1=O	19	> 100	>5.3	38	2
CCN1CCN(c2ccc(S(=O)(=O)Oc3ccccc3OC)cc2)C1=O	> 100	> 100	–	> 100	–
CCCN1CCN(c2ccc(S(=O)(=O)Oc3ccc(C)cc3)cc2)C1=O	64	25	0.4	28	0.4
CCCN1CCN(c2ccc(S(=O)(=O)Oc3ccc(OC)c(OC)c3)cc2)C1=O	6.8	14	2	28	4.1
CCN1CCN(c2ccc(S(=O)(=O)Oc3ccc(OC)cc3)cc2)C1=O	> 100	60	–	26	–
CCCN1CCN(c2ccc(S(=O)(=O)Oc3ccccc3C)cc2)C1=O	> 100	> 100	–	> 100	–
CCCCN1CCN(c2ccc(S(=O)(=O)Oc3ccc(F)c(F)c3)cc2)C1=O	0.76	> 100	>130	> 100	>130
CCCCN1CCN(c2ccc(S(=O)(=O)Oc3ccccc3)cc2)C1=O	8.8	> 100	>11	> 100	>11
CCCN1CCN(c2ccc(S(=O)(=O)Oc3c(Cl)cc(Cl)cc3Cl)cc2)C1=O	> 100	56	–	56	–

The next lines start with results.

IC50 (MCF7) [µM]	IC50 (HT-29) [µM]	Structure (SMILES)	Ratio IC50 [1]	IC50 (M21) [µM]	Ratio IC50 [2]
> 100	> 100	CN1CCN(c2ccc(S(=O)(=O)Oc3ccc(F)cc3)cc2)C1=O	–	> 100	–
0.11	21	CCCCN1CCN(c2ccc(S(=O)(=O)Oc3cccc(Cl)c3)cc2)C1=O	190	90	820
26	4.6	CCc1ccccc1OS(=O)(=O)c1ccc(N2CCN(C)C2=O)cc1	0.2	2.3	0.1
24	18	CCCN1CCN(c2ccc(S(=O)(=O)Oc3cccc(F)c3)cc2)C1=O	0.8	12	0.5
12	12	COc1ccc(OS(=O)(=O)c2ccc(N3CCN(C)C3=O)cc2)cc1OC	1	8.5	0.72
95	> 100	COc1ccc(OS(=O)(=O)c2ccc(N3CCN(C)C3=O)cc2)cc1	>1.1	> 100	>1.1
5.1	4.3	Cc1cccc(OS(=O)(=O)c2ccc(N3CCN(C)C3=O)cc2)c1	0.9	2.3	0.5
0.56	0.59	CN1CCN(c2ccc(S(=O)(=O)Oc3cccc(I)c3)cc2)C1=O	1.1	0.4	0.7
> 100	> 100	CCN1CCN(c2ccc(S(=O)(=O)Oc3cccc(F)c3)cc2)C1=O	–	11	–
> 100	26	CN1CCN(c2ccc(S(=O)(=O)Oc3cccc([N+](=O)[O-])c3)cc2)C1=O	–	23	–
> 100	> 100	Cc1ccc(OS(=O)(=O)c2ccc(N3CCN(C)C3=O)cc2)cc1	–	> 100	–
> 100	12	CN1CCN(c2ccc(S(=O)(=O)Oc3ccc(Cl)cc3)cc2)C1=O	–	43	–
> 100	> 100	CN1CCN(c2ccc(S(=O)(=O)Oc3cccc(F)c3)cc2)C1=O	–	5.8	–
